Measured values: ChEMBL document CHEMBL1129462, “Synthesis and angiotensin II receptor antagonistic activities of benzimidazole derivatives bearing acidic heterocycles as novel tetrazole bioisosteres” (J Med Chem, 1996)

How the values were obtained:
[1] = Inhibition of specific binding of [125I]angiotensin II (0.2 nM) to angiotensin II receptor in bovine adrenal cortex; assay type: tissue-based, Bos taurus
Rattus norvegicus [2] = assay: Percent inhibition of AII ([…]) -induced pressor response 7 hr after administration of test compounds (1 mg/kg po) in conscious male Sprague-Dawley rats.; assay type: functional
[3] = target: T1, Angiotensin II receptor (Rattus norvegicus) (UniProt P29089+P25095+P35351); assay: Percent inhibition of angiotensin II (0.1 ug/kg iv) -induced pressor response 3h after administration of test compounds (1 mg/kg po) in conscious male Sprague-Dawley rats; assay type: functional, organism-based
In short: (§1)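 Conscious male Sprague-Dawley rats were given the test compound at 1 mg/kg orally. They were then challenged with AII at 0.1 μg/kg iv. The AII-induced pressor response was measured 3 and 7 h after dosing and expressed as percent inhibition.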

[4] = target: T1, Angiotensin II receptor (Rattus norvegicus); assay: Percent inhibition of angiotensin II (0.1 ug/kg iv) -induced pressor response 7 hr after administration of test compounds (1 mg/kg po) in conscious male Sprague-Dawley rats; assay type: functional, organism-based; in short: as §1
Rattus norvegicus [5] = assay: Percent inhibition of AII (0.1 ug/kg iv) -induced pressor response at 7 hr after administration of test compounds (0.1 mg/kg po) in conscious male Sprague-Dawley rats.; assay type: functional; conditions: in the assay text read “3 hr” for “7 hr”
In short: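 In conscious male Sprague-Dawley rats, the oral test dose was 0.1 mg/kg. The pressor response to an AII challenge (0.1 μg/kg iv) was recorded after dosing, and percent inhibition was calculated.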

[6] = Bioavailability; assay type: ADME, organism-based; conditions: eutheria, in vivo; read-out: BA
[7] = Partition coefficient (logP); assay type: physicochemical; conditions: octanol/water
[8] = pka value was determined; assay type: physicochemical
In short: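 pKa of the acidic group was estimated from the corresponding methyl ester. Titration was potentiometric with standardized 0.1 N NaOH in DMSO–H2O (2:3) at 26 °C.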

Rattus norvegicus [9] = assay: Percent inhibition of AII (0.1 ug/kg iv) -induced pressor response at 3 hr after administration of test compounds (0.1 mg/kg po) in conscious male Sprague-Dawley rats.
Rattus norvegicus [10] = assay: Percent inhibition of AII-induced pressor response 7 hr after administration of test compounds (1 mg/kg po) in conscious male Sprague-Dawley rats.

Structure (SMILES)	IC50 [1] [nM]	inhibition [3] [%]	inhibition [4] [%]	further results
CCOc1nc2cccc(C(=O)OC)c2n1Cc1ccc(-c2ccccc2C2=NOS(=O)N2)cc1 (stereo unspecified)	460	35		Inhibition (Rattus norvegicus [2]): 29%
CCSc1nc2cccc(C(=O)O)c2n1Cc1ccc(-c2ccccc2-c2nsc(O)n2)cc1	470	100	100	
CSc1nc2cccc(C(=O)O)c2n1Cc1ccc(-c2ccccc2-c2noc(S)n2)cc1	1000	100	91	
CCOc1nc2cccc(C(=O)OC)c2n1Cc1ccc(-c2ccccc2-c2noc(O)n2)cc1	440	100	100	
CCCCc1nc2cccc(C(=O)OC)c2n1Cc1ccc(-c2ccccc2-c2nn[nH]n2)cc1	320			
CCc1nc2cccc(C(=O)O)c2n1Cc1ccc(-c2ccccc2-c2noc(S)n2)cc1	340	91	89	
Cc1nc2cccc(C(=O)O)c2n1Cc1ccc(-c2ccccc2-c2noc(S)n2)cc1	> 1000	57	50	
CCCCc1nc2cccc(C(=O)O)c2n1Cc1ccc(-c2ccccc2-c2noc(O)n2)cc1	620	68	64	
CCOc1nc2cccc(C(=O)O)c2n1Cc1ccc(-c2ccccc2-c2nsc(O)n2)cc1	250	100		bioavailability [6]: 51%; logP [7]: 1.58; pKa [8]: 6.6; Inhibition (Rattus norvegicus [5]): 100%
CCOc1nc2cccc(C(=O)OC)c2n1Cc1ccc(-c2ccccc2-c2noc(S)n2)cc1	> 1000	83	93	
CCOc1nc2cccc(C(=O)OC)c2n1Cc1ccc(-c2ccccc2-c2nn[nH]n2)cc1	66			
Cc1nc2cccc(C(=O)O)c2n1Cc1ccc(-c2ccccc2-c2nsc(O)n2)cc1	970	80	71	
CCCCc1nc2cccc(C(=O)O)c2n1Cc1ccc(-c2ccccc2-c2nn[nH]n2)cc1	550			
CCOc1nc2cccc(C(=O)OC)c2n1Cc1ccc(-c2ccccc2-c2nsc(O)n2)cc1	750	100	100	
COc1nc2cccc(C(=O)O)c2n1Cc1ccc(-c2ccccc2-c2nsc(O)n2)cc1		88	91	
CCOc1nc2cccc(C(=O)O)c2n1Cc1ccc(-c2ccccc2-c2nnn[nH]2)cc1	110			bioavailability [6]: 5%; pKa [8]: 5.3
CCCCc1nc2cccc(C(=O)O)c2n1Cc1ccc(-c2ccccc2-c2nsc(O)n2)cc1	720	92		Inhibition (Rattus norvegicus [5]): 19%

Now from value to molecule, other results behind:

IC50 [1] [nM]	inhibition [3] [%]	inhibition [4] [%]	Structure (SMILES)	further results
69	100	100	CCc1nc2cccc(C(=O)O)c2n1Cc1ccc(-c2ccccc2-c2nsc(O)n2)cc1	
900			CCCCc1nc2cccc(C(=O)OC)c2n1Cc1ccc(-c2ccccc2-c2noc(O)n2)cc1	
> 1000	100	100	CCCSc1nc2cccc(C(=O)O)c2n1Cc1ccc(-c2ccccc2-c2nsc(O)n2)cc1	
390	96	94	CCCc1nc2cccc(C(=O)O)c2n1Cc1ccc(-c2ccccc2-c2noc(S)n2)cc1	
690	100	100	CCSc1nc2cccc(C(=O)O)c2n1Cc1ccc(-c2ccccc2-c2noc(S)n2)cc1	
760	82		CCCCc1nc2cccc(C(=O)O)c2n1Cc1ccc(-c2ccccc2-c2noc(S)n2)cc1	Inhibition (Rattus norvegicus [5]): 19%
920	83	100	CCCOc1nc2cccc(C(=O)O)c2n1Cc1ccc(-c2ccccc2-c2nsc(O)n2)cc1	
> 1000	87		CCCCc1nc2cccc(C(=O)OC)c2n1Cc1ccc(-c2ccccc2-c2nsc(O)n2)cc1	Inhibition (Rattus norvegicus [5]): 10%
150			CCCCc1nc(Cl)c(CO)n1Cc1ccc(-c2ccccc2-c2nnn[nH]2)cc1 [LOSARTAN]	
360	100	100	CCCc1nc2cccc(C(=O)O)c2n1Cc1ccc(-c2ccccc2-c2nsc(O)n2)cc1	
> 1000	84		CCCCc1nc2cccc(C(=O)OC)c2n1Cc1ccc(-c2ccccc2-c2noc(S)n2)cc1	Inhibition (Rattus norvegicus [9]): 7%
130	70	71	CCNc1nc2cccc(C(=O)O)c2n1Cc1ccc(-c2ccccc2-c2nsc(O)n2)cc1	
420	100		CCOc1nc2cccc(C(=O)O)c2n1Cc1ccc(-c2ccccc2-c2noc(=O)[nH]2)cc1 [AZILSARTAN]	bioavailability [6]: 20%; pKa [8]: 6.1; Inhibition (Rattus norvegicus [9]): 75%
> 1000	100	100	CCCSc1nc2cccc(C(=O)O)c2n1Cc1ccc(-c2ccccc2-c2noc(S)n2)cc1	
540	32	29	CNc1nc2cccc(C(=O)O)c2n1Cc1ccc(-c2ccccc2-c2nsc(O)n2)cc1	
500	100	100	CSc1nc2cccc(C(=O)O)c2n1Cc1ccc(-c2ccccc2-c2nsc(O)n2)cc1	
> 1000	63		CCCCc1nc2cccc(C(=O)OC)c2n1Cc1ccc(-c2ccccc2C2=NOS(=O)N2)cc1 (stereo unspecified)	Inhibition (Rattus norvegicus [10]): 22%
